# Compound activity from PubChem BioAssay.
# VIM-2 inhibitor: inhibitors of Pseudomonas aeruginosa VIM-2 metallo-beta-lactamase. 290,000 compounds, 0.89% hits. inhibition, % at 5.6 µM. AID 1527. purified VIM-2, nitrocefin hydrolysis, epi-absorbance fluorescence;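 active = inhibition above the mean of all tested compounds plus 3 SD, cutoff set per screening run, cut at about 7.5% in these data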;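 note: red hydrolysis product quenches plate fluorescence so inhibitors raise well fluorescence; 0% = enzyme with DMSO and 100% = DMSO without enzyme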
# IMP-1 inh: blocks Pseudomonas aeruginosa IMP-1 metallo-beta-lactamase; purified IMP-1, nitrocefin hydrolysis, epi-absorbance fluorescence; inhibition, % at 5.6 µM; 290,000 compounds, 0.45% hits; AID 1556;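 active = inhibition above the mean plus 3 SD of all compounds in the same screening run, cut at about 4.5% in these data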;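 note: 0% = IMP-1 with DMSO and 100% = DMSO wells lacking enzyme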
#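 System: Purified recombinant IMP-1 metallo-beta-lactamase enzyme | Measured by: Fluorescence quenching readout, ex 480/em 530 nm | Replication: Singlicate | Incubation: 15 min preincubation plus 25 min reaction at 25 °C | Evaluation: Percent inhibition from optical density relative to buffer-blank wells | Benchmarks: DMSO with and without IMP-1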
# PABP polyA inh: PABP-poly(A) binding inhibition. P11940. PABP-poly(A) RNA binding, fluorescence polarization. 290,000 compounds, 1% hits. calls only at 35 µM;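 note: calls also rest on retests at 20 µM and on dose response follow-up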
# Target sequence (P11940 whole entry, looked up): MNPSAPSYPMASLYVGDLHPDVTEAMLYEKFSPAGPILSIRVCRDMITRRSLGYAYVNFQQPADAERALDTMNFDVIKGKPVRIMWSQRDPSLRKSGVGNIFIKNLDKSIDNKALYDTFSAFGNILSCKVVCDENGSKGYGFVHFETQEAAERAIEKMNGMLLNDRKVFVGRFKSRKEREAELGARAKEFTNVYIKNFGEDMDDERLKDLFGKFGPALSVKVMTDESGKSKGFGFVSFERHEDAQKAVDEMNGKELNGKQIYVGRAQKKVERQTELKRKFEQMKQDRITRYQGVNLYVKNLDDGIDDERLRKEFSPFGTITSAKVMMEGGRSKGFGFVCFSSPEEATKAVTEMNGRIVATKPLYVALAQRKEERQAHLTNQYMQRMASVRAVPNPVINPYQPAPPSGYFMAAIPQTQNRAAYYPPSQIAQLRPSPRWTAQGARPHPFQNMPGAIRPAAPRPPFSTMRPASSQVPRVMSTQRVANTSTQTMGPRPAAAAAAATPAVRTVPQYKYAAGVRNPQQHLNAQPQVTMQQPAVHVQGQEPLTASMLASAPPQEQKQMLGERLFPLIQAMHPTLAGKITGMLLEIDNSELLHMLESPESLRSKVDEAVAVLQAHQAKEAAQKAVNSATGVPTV
# eIF4H inh: inhibitors of RNA binding by human eIF4H | Q15056 | eIF4H fluorescence polarization binding assay | inhibition, % at 35 µM | 290,000 compounds, 0.94% hits;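 note: calls also rest on retests at 20 µM and on dose response follow-up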
# MLLE-PAM2 inh: inhibitors of microRNA-mediated deadenylation, human PABP1 MLLE binding; P11940; GST-MLLE / FITC-PAM2 fluorescence polarization; inhibition, % at 20 µM; 360,000 compounds, 0.36% hits; AID 588489; in the data active = inhibition above about 35%, passing the limit was not always enough;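 note: plate controls were DMSO wells with GST-MLLE for no effect and wells lacking GST-MLLE protein for full effect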
# Numbers without * were called inactive; i = inactive; ? = inconclusive; · = no result given; + = active, no number. A selection: hits, their analogues and other compounds. The true share with any hit is near 2.2%. Unless noted, the rule behind the calls is not given here.
SMILES,VIM-2 inhibitor,IMP-1 inh,PABP polyA inh,eIF4H inh,MLLE-PAM2 inh
CCCCCCN1C[C@@H](n2cc(COC(=O)c3ccccc3)nn2)[C@H](O)C[C@@H]1c1ccc(Cl)cc1,·,·,·,·,-5
COc1cccc(/C=C2\SC(=S)N(c3cccnc3)C2=O)c1OC,0,-2,i,0,55*
Cc1ccccc1CSc1nnc([C@@H]2CCCN2)o1,0,5.7*,i,6,1
COc1cc(/C=N/NC(=O)CSc2cc(C)c(Br)cc2C)ccc1O,-3,-1,i,-6,-1
COc1cccc(NS(=O)(=O)c2ccc3c(c2)C2C=CCC2C(c2ccc(C(=O)O)cc2)N3)c1 (stereo unspecified),-5,22*,i,87,-14
CCOC(=O)CC1=C(C(=O)OCC)C(c2ccc(C)o2)C(C#N)=C(N)O1 (stereo unspecified),-3,1,+,92*,50*
Cc1cc(NC(=O)CN2CCN(Cc3ccccc3)CC2)nc2c1c(=O)oc1ccccc12,8.3*,0,i,-7,·
CC1(OC(=O)CCc2ccccc2)C(=O)C=C2C=C(c3ccc(C#N)cc3)N(CC3CC3)C=C2C1=O (stereo unspecified),·,·,i,34,19
COc1ccc(NC(=O)CSc2c3c(nc4ccccc24)CCC3)c(OC)c1,-4,-3,i,2,17
CCOC(=O)C1CCN(C(=O)NS(=O)(=O)c2ccc(C)cc2)CC1,0,9.6*,+,3.0*,3
c1cnc(SCCOc2ccc3c(c2)CCC3)nc1,-3,-3,i,-5,-5
Cc1ccc(OCc2cc(C(=O)N3CCN(c4ccccc4)CC3)no2)cc1C,-1,-4,i,2,0
O=C(O)c1ccc2c3c(cccc13)C(=O)N(c1ccccc1)C2=O,2,1,i,81,0
CC1CCCN(C(=O)CN2C(=O)NC(C)(c3ccc4ccccc4c3)C2=O)C1 (stereo unspecified),·,·,·,·,-13
Cc1ccc(C)c(-n2sc3ccc(F)cc3c2=O)c1,·,·,·,·,37
Cc1cc(C)n2cc(CSc3nnc(N)s3)nc2n1,-3,-4,i,-4,40*
CN(c1ccccc1)S(=O)(=O)c1cccc(NC(=O)Cn2cnc3c2c(=O)n(C)c(=O)n3C)c1,-1,-4,i,-14,-6
COc1ccc(CNC(=O)C2CCN(c3nnc(N4CCCC4=O)s3)CC2)cc1,-3,0,+,90*,3
Oc1ccc(/C=N/n2c(-c3ccccc3)n[nH]c2=S)cc1,9.2*,0,i,-13,-14
COc1ccc(-c2nc(CS(=O)(=O)CC(=O)NCCc3ccc(C)cc3)c(C)o2)cc1,-1,6.2*,i,-1,9
COc1ccc2c(c1)CCN1C2CCN2C(=O)CCC21 (stereo unspecified),-1,-1,+,73*,58*
CC1CCN(c2ccc(C(=O)O)cc2NS(=O)(=O)c2ccc(Br)cc2)CC1,4,-2,i,1,-2
COc1cc(-c2cc(=O)c3ccccc3o2)ccc1O,9.5*,-2,i,9,-9
CCCS(=O)(=O)NC(=O)C1(C)CCN(C(=O)c2ccc(F)c(C)c2)C1 (stereo unspecified),·,·,·,·,3
N=C1S/C(=C\c2ccc(-c3ccccc3C(=O)O)o2)C(=O)N1c1ccc2c(c1)OCO2,1,-1,+,87*,-72
SMILES,VIM-2 inhibitor,IMP-1 inh,PABP polyA inh,eIF4H inh,MLLE-PAM2 inh
Oc1ccccc1-c1nc(NCc2ccco2)c2ccccc2n1,-2,-4,i,2,1
CC1(OC(=O)C2CCCC2)C(=O)C=C2C=C(c3ccsc3)OC=C2C1=O (stereo unspecified),·,·,i,40,-46
CN(C)c1nc2n(c(=O)n1)C(C#N)CS2 (stereo unspecified),-2,-1,i,10,40*
CCOC(=O)c1c(C)n(C)c2ccc(OCC(O)CN3CCC(C)CC3)cc12 (stereo unspecified),7.9*,-2,i,5,-3
O=c1cc(-c2ccccc2)oc2cc(O)ccc12,·,·,·,·,8
Oc1ccc(/C=N/N=C/c2ccc(O)c(O)c2)cc1O,2,-2,i,1,-6
CCOc1cc(CNc2ncc(-c3ccc(OC)cc3)n2C)ccc1O,0,4.8*,i,-6,-4
COc1cc(/C=C2/S/C(=N/S(=O)(=O)c3ccccc3)NC2=O)c([N+](=O)[O-])cc1OC,-1,-2,i,22,39*
CN1C(=O)c2cccc(NCCCN3C(=O)c4ccccc4C3=O)c2C1=O,-3,0,+,66*,-4
COc1ccc(C)c2sc(N(CCN(C)C)C(=O)/C=C/c3cccs3)nc12,1,1,i,-18,-1
Cc1c(S(=O)(=O)c2ccccn2)c(N)n(Cc2cccc(Cl)c2)c1C,0,-2,i,62,-54
Nc1c(C(=O)Nc2ccc(F)cc2)sc2nc(-c3ccco3)ccc12,-2,-1,+,99*,-2
CC(CC(=O)Nc1nnc(C(C)(C)C)s1)c1ccccc1 (stereo unspecified),-2,-1,i,-7,48*
CCCCOc1ccc(C(=O)NCC(=O)NCC(c2ccc(OC)cc2)N2CCCC2)cc1 (stereo unspecified),·,·,·,·,-2
CCOc1ccc(NS(=O)(=O)c2coc(C(N)=O)c2)cc1,0,-2,i,-2,-6
O=C(CCn1c(=S)oc2ccccc21)Nc1ccc(F)cc1,-1,-2,+,8.9*,7
COC(=O)/C=c1/s/c(=C(/C#N)C(=O)N2CCOCC2)n(-c2ccccc2)c1=O,-6,-3,i,-10,27
CCCS(=O)(=O)N1CCCC(C(=O)NCCCN2CCN(c3ccc(F)cc3)CC2)C1 (stereo unspecified),-1,5.4*,i,-3,-8
Cc1nc(S/C(=C/c2ccc(-c3ccc(C(=O)O)cc3)o2)C(=O)O)n[nH]1,6,-4,+,75,-18
Cn1c(=O)c2c(nc(N3CCOCC3)n2CCCNC2=NCCCCC2)n(C)c1=O,4,-3,i,-7,5
Cc1ccccc1-n1c(C)cc(/C=C(\C#N)C(=O)NCC2CCCO2)c1C (stereo unspecified),-2,-3,+,88*,4
O=C1NN(c2ccc(F)cc2)C(=O)/C1=C\c1cnn(-c2ccccc2)c1,1,-5,i,5,·
CCN(CC)c1ccc(-c2c(C#N)c(N)nc(OC)c2C#N)cc1,-2,-1,+,60*,-8
CC1CC(C)CN(CCCNC(=O)c2c(O)nc3ccccn3c2=O)C1 (stereo unspecified),·,·,·,·,0
COc1ccc(/C=N/NC(=O)c2nn(C)cc2Br)cc1CSCc1ccco1,2,18*,i,-4,25
CC(NC(=O)CCCc1nnc2n(C)c(=O)c3sccc3n12)c1ccccc1 (stereo unspecified),1,-2,i,-3,2
COc1ccc(-c2oc3cc(O)c(OC)c(O)c3c(=O)c2OC)cc1O,·,·,·,·,-6
